Rce1 inh – yeast Rce1p protease inhibitors, primary screen, biochemical, fluorescence, cell-free homogeneous; actives 0.27% (n = 290,000); yeast membranes, quenched prenylated peptide cleavage fluorescence; CAAX prenyl protease 2 (Saccharomyces cerevisiae (strain ATCC 204508 / S288c)), Q03530; calls only; AID 2563, 2010;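 active = fall in fluorescence gain of 50% or more versus controls, with final raw signal at or below 3038400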;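 also: plate controls were neutral control wells for no effect and wells lacking membranes for full effect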
Target sequence (Q03530 whole entry, looked up): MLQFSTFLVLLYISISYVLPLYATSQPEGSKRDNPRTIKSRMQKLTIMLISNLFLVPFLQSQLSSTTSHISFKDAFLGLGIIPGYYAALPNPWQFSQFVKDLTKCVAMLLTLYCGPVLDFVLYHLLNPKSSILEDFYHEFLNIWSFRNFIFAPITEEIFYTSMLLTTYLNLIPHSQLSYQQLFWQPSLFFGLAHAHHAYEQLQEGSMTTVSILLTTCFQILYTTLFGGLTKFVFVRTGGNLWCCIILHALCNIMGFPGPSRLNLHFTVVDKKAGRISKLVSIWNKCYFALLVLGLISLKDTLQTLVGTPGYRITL
CAL PDZ FP-1 – CAL PDZ peptide-binding inhibitors, primary screen, biochemical, fluorescence polarization, Cer-tagged CAL PDZ, HTS. Golgi-associated PDZ and coiled-coil motif-containing protein (Homo sapiens), Q9HD26. purified CAL PDZ, TMR-peptide fluorescence polarization, 1 h. inhibition, % at 20 µM. actives 0.02% (n = 330,000). AID 504414, 2011;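 active = highest replicate inhibition of at least 40%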;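 also: plate controls were DMSO neutral control wells for no effect and unlabeled competitor peptide control wells for full effect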
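material = purified tagged CAL PDZ domain construct (CerCALP) | compound dosing = 20 µM, one dose | times = 1 h at RT | measured by = fluorescence polarization from S- and P-plane intensities, G-factor corrected | read-out = inhibition from polarization loss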
CAL PDZ FP-2 – untagged CAL PDZ binding inhibitors, primary screen, biochemical, fluorescence polarization, HTS | AID 602252, 2012 | Golgi-associated PDZ and coiled-coil motif-containing protein (Homo sapiens), Q9HD26 | inhibition, % at 24.9 µM | actives 0.92% (n = 300,000) | purified CAL PDZ, TMR-peptide fluorescence polarization, 1 h;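 active = mean inhibition of at least 30% with at least half of replicates also reaching 30%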;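 also: 0% = DMSO neutral control and 100% = excess unlabeled competitor peptide PRC23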
AI-2 QS modul – Vibrio harveyi AI-2 quorum sensing modulators, primary screen, JMH597 strain, luminescence/OD600 ratio; actives 0.4% (n = 300,000); activity change, % at 7.5 µM; Vibrio harveyi JMH597 AI-2 luminescence/OD600 ratio, 9 h; active compounds read low; strain lacks LuxN and CqsS sensors; 0 = neutral-control median; in the data active = activity change below about -75%, passing the limit was not always enough;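 also: luminescence divided by OD600 gain over 9 h not by final OD600 alone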
ARNT-TACC3 inh – disruptors of ARNT/TACC3 protein interaction, primary screen, biochemical, AlphaScreen, single concentration; AlphaScreen His-ARNT PAS-B/GST-TACC3 binding, luminescence; TACC3 fragment carries E629A point mutation; inhibition, % at 9.99 µM; actives 0.66% (n = 390,000); AID 623870, 2012;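 active = mean inhibition of replicates at least 50% and at least half of replicates each reaching 50%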;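 also: 0% = complete ARNT plus TACC3 wells and 100% = ARNT alone without TACC3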
* = called active by the depositor; i = inactive; . = no result given; + = active, no number. Sampled rows, rich in hits. Any-hit rate of the full collection: about 1.7%.

SMILES	Rce1 inh	CAL PDZ FP-1	CAL PDZ FP-2	AI-2 QS modul	ARNT-TACC3 inh
N#CCN1CCN(c2ccc(C(F)(F)F)cc2)CC1	i	-1	-4	55	5
CCOc1cc(CN2CCN(C(=O)Cc3ccccc3)CC2)ccc1OC	i	-1	-3	19	-3
CC[C@H]1OC(=O)C[C@@H](O)[C@H](C)[C@@H](O[C@@H]2O[C@H](C)[C@@H](O[C@H]3C[C@@](C)(O)[C@@H](O)[C@H](C)O3)[C@H](N(C)C)[C@H]2O)[C@@H](CC=O)C[C@@H](C)C(=O)/C=C/C(C)=C/[C@@H]1CO[C@@H]1O[C@H](C)[C@@H](O)[C@@H](OC)[C@H]1OC	.	-2	-2	.	0
COc1ccc(-c2cc(=Nc3cccc(C(=O)O)c3)c3cc(C)ccc3o2)cc1	i	-5	-4	22	-15
O=C(N/N=C/c1c(O)n(Cc2ccc(F)cc2)c(=S)[nH]c1=O)c1ccncc1	i	0	-2	13	61*
O=C(COc1ccc2ccc(=O)oc2c1)N1CCC(C(=O)O)(c2ccccc2)CC1	+	1	5	18	0
CCN(CC)C(=O)c1ccc(NC(=O)CCCSc2ccccc2)cc1	i	-1	80*	2	3
CCn1c(=O)n(CC(=O)N2CCC3(CC2)OCCO3)c(=O)c2ccccc21	i	-1	52*	5	2
CCN1CCN(c2ccc(N)cc2)CC1	i	-1	-1	9	27
CN(C)CCCNCC(=O)Nc1ccc(Cl)cc1C(=O)c1ccccc1	i	-1	0	21	.
O=C1NC(=S)NC(=O)C1=Cc1ccc(Br)s1	i	1	2	-87*	10
CCC(C)n1c(O)c(/C=N/NC(=O)c2ccncc2)c(=O)[nH]c1=S (centres undefined)	i	-1	.	11	65*
CC[C@H](OC(C)=O)C(C[C@H](C)N(C)C)(c1ccccc1)c1ccccc1	.	-1	-1	.	0
CC(=O)O[C@H]1CC[C@@]2(C)C(=CC[C@@H]3[C@@H]2CC[C@]2(C)C(=O)CC[C@@H]32)C1	.	-1	1	.	-5
Cc1oc(-c2cccs2)nc1CSCC(=O)N1CCC2(CC1)OCCO2	+	-2	3	17	0
CCOP(=O)(OCC)C(NC(=O)CN1C(=O)c2ccccc2S1(=O)=O)C(Cl)(Cl)Cl (centres undefined)	i	0	1	18	-10
NC(Cc1ccc(O)cc1)C(=O)NN=Cc1ccc(N(CCCl)CCCl)cc1 (centres undefined)	.	-1	-3	.	-3
CN1CCN(c2ccc3nccnc3c2)CC1	i	-1	-5	6	-3
Cc1ccc(OP2(=O)Nc3cc(C)c(C)cc3S2)cc1 (centres undefined)	.	-2	0	.	46*
C[n+]1c(-c2ccccc2)c2cc(N)ccc2c2ccc(N)cc21	i	12	2	61	47*
Cc1c(C)c2ccc(OCC(=O)N3CCC(C(=O)O)(c4ccccc4)CC3)cc2oc1=O	.	0	41*	32	24
COc1ccc(-c2nn(CCC#N)cc2C(=O)NCc2ccccc2)cc1[N+](=O)[O-]	i	1	-4	14	0
